Published values from different studies.
Lines come from different studies, so protocols differ.
ABL1 phosphorylated: Tyrosine-protein kinase ABL1, phosphorylated (ABL1, Homo sapiens, UniProt P00519)
ABL1 F317I phosphorylated: Tyrosine-protein kinase ABL1, phosphorylated (ABL1, Homo sapiens, UniProt P00519, F317I)
ABL1 H396P phosphorylated: Tyrosine-protein kinase ABL1, phosphorylated (ABL1, Homo sapiens, UniProt P00519, H396P)
ABL1 Q252H non-phosphorylated: Tyrosine-protein kinase ABL1, non-phosphorylated (ABL1, Homo sapiens, UniProt P00519, Q252H)
ABL1 Q252H: Tyrosine-protein kinase ABL1 (ABL1, Homo sapiens, UniProt P00519, Q252H)
ABL1 H396P non-phosphorylated: Tyrosine-protein kinase ABL1, non-phosphorylated (ABL1, Homo sapiens, UniProt P00519, H396P)
ABL1 F317L phosphorylated: Tyrosine-protein kinase ABL1, phosphorylated (ABL1, Homo sapiens, UniProt P00519, F317L)
ABL1 T315I phosphorylated: Tyrosine-protein kinase ABL1, phosphorylated (ABL1, Homo sapiens, UniProt P00519, T315I)

SMILES	target	test	setting	remaining binding
CC(C)(C)c1ccc(-c2nc(CBr)nn2-c2cccc(O)c2)cc1	ABL1 phosphorylated	cell-free assay, competition with immobilised ligand	10 µM	85%
O=C(N[C@H]1CCCCC/C=C\C2C[C@@]2(C(=O)O)NC(=O)[C@@H]2C[C@@H](Oc3ccncc3)CN2C1=O)OC1CCCC1 (stereo partly shown)	ABL1 F317I phosphorylated	binding	1 µM	96%
c1cnn2ncc(-c3ccnc(N4CCC45COC5)n3)c2c1	Tyrosine-protein kinase ABL1 (ABL1, Homo sapiens, UniProt P00519, E255K)	binding	1 µM	63%
O=C(NS(=O)(=O)c1ccc(NCC2CCOCC2)c([N+](=O)[O-])c1)c1ccc(N2CCN(Cc3ccc(C(F)(F)F)cc3-c3ccc(Cl)cc3)CC2)cc1Oc1cnc2[nH]ccc2c1	ABL1 H396P phosphorylated	cell-free assay, competition with immobilised ligand	1 µM	92%
Cc1cnc(Nc2ccc(C(=O)N3CCC(N4CCCC4)CC3)cc2)nc1-c1cc2ccccc2s1	ABL1 Q252H non-phosphorylated	binding, competition with immobilised ligand	1 µM	1.1%
CCN1CCN(Cc2ccc(C(=O)Nc3ccc(C)c(Oc4ccc5c(c4)CC(=O)N5)c3)cc2C(F)(F)F)CC1	Tyrosine-protein kinase ABL1, phosphorylated (ABL1, Homo sapiens, UniProt P00519, Y253F)	binding, competition with immobilised ligand	1 µM	38%
O=C(c1ccc(Nc2nccc(-c3cc4ccccc4s3)n2)cc1)N1CCC(N2CCCC2)CC1	ABL1 phosphorylated	binding, competition with immobilised ligand	1 µM	21%
C[C@H]1CCN(c2nccc(-c3cnn4ncccc34)n2)C1	ABL1 Q252H	binding	1 µM	84%
CCC(=O)N[C@@H]1CC[C@H](C(=O)N(C)c2ccc(-c3nc4ccccc4o3)cc2)C1	ABL1 Q252H non-phosphorylated	cell-free assay, competition with immobilised ligand	1 µM	77%
COc1cnc(Nc2cccc(S(N)(=O)=O)c2)nc1N1CCN(c2ccccc2)CC1	Tyrosine-protein kinase ABL1, phosphorylated (ABL1, Homo sapiens, UniProt P00519, E255K)	binding, competition with immobilised ligand	1 µM	84%
O=C(NCCCN1CCOCC1)c1ccc(Nc2ncc(Cl)c(-c3ccc(Cl)s3)n2)cc1	ABL1 H396P non-phosphorylated	binding, competition with immobilised ligand	1 µM	4.2%
c1cncc(-c2cccc(Nc3nccc(NC4CCCCC4)n3)c2)c1	ABL1 F317L phosphorylated	binding, competition with immobilised ligand	10 µM	61%
CN(C(=O)c1ccccc1)c1cc(N(C)c2ccc3c(c2)CCc2ccc(C(=O)NCCN4CCOCC4)cc2C3=O)ccc1F	ABL1 F317L phosphorylated	cell-free assay, competition with immobilised ligand	1 µM	68%
CNC(=O)[C@@H]1CC[C@@H](n2c(-c3ccc4cnccc4c3)nc3ccc(C(=O)NCc4cccc(C(N)=O)c4)cc32)C1	ABL1 T315I phosphorylated	binding, competition with immobilised ligand	1 µM	100%
Cc1cc(NC(=O)c2cccc(S(F)(F)(F)(F)F)c2)cc(-n2ccn3nc(-c4cccnc4)cc23)c1	Tyrosine-protein kinase ABL1, non-phosphorylated (ABL1, Homo sapiens, UniProt P00519, F317I)	binding, competition with immobilised ligand	1 µM	100%
C[C@@H](c1ccc(-n2cnc3c(N)ncnc32)cc1)N1CCc2nn(C)c(Cc3ccccc3)c2C1=O	Tyrosine-protein kinase ABL1, non-phosphorylated (ABL1, Homo sapiens, UniProt P00519, T315I)	binding, competition with immobilised ligand	0.1 µM	33%
O=C(c1ccc(Nc2ncc(Cl)c(-c3cc4ccccc4s3)n2)cc1)N1CCC(N2CCCC2)CC1	ABL1 H396P non-phosphorylated	binding, competition with immobilised ligand	1 µM	1.8%

SMILES	target	test	setting	remaining binding
CC(=O)N1CCC(c2ccc(C(=O)NC(=N)N)cc2C(F)(F)F)CC1	ABL1 T315I phosphorylated	cell-free assay, competition with immobilised ligand	1 µM	95%
O=C(NCC1CCOCC1)c1n[nH]cc1NC(=O)c1c(F)cccc1F	ABL1 F317I phosphorylated	binding, competition with immobilised ligand	1 µM	84%
CN1CCN(c2ccc(Nc3nccc(-c4ccccc4)n3)cc2C(F)(F)F)CC1	Tyrosine-protein kinase ABL1 (ABL1, Homo sapiens, UniProt P00519, F317L)	binding	10 µM	66%
N[C@H]1CCN(c2nccc(-c3cnn4ncccc34)n2)C1	Tyrosine-protein kinase ABL1 (ABL1, Homo sapiens, UniProt P00519, Y253F)	binding	1 µM	53%
O=C(c1ccc(Nc2ncc(Cl)c(-c3ccc(Cl)s3)n2)cc1)N1CCC(N2CCCC2)CC1	ABL1 H396P phosphorylated	binding, competition with immobilised ligand	1 µM	4.3%
COc1ncc2cc3ccccc3nc2c1C#N	ABL1 H396P non-phosphorylated	cell-free assay, competition with immobilised ligand	5 µM	100%
COc1ccnn2ncc(-c3ccnc(N(C)C)n3)c12	ABL1 Q252H	binding	1 µM	82%
O=C(O)[C@H]1[C@H](Cn2nnc3ccccc3c2=O)CC[C@@H]1C(=O)c1ccc(OCCC2CCOCC2)cc1	ABL1 F317I phosphorylated	binding	1 µM	100%
C=CC(=O)N1CCC(C(=O)NCC(=O)N2CCN(c3nc(-c4cnc(N)nc4C(F)F)nc(N4CCOCC4)n3)CC2)CC1	ABL1 phosphorylated	binding, competition with immobilised ligand	1 µM	93%
O=C(NCCCN1CCOCC1)c1ccc(Nc2nccc(-c3cc4ccccc4s3)n2)cc1	Tyrosine-protein kinase ABL1, phosphorylated (ABL1, Homo sapiens, UniProt P00519, M351T)	binding, competition with immobilised ligand	1 µM	49%
COc1cnc(Nc2cccc(S(N)(=O)=O)c2)nc1N1CCN(c2ccccc2)C(=O)C1	ABL1 H396P phosphorylated	binding, competition with immobilised ligand	1 µM	97%
Cc1cnn2ncc(-c3ccnc(N(C)C)n3)c2c1	ABL1 phosphorylated	binding	1 µM	81%
Nc1ncc2c(n1)-c1c([nH]c3ccc(C#CC4CC4)cc13)CCCC2	Tyrosine-protein kinase ABL1, phosphorylated (ABL1, Homo sapiens, UniProt P00519, Q252H)	binding, competition with immobilised ligand	1 µM	94%
CN(CCCC(F)(F)F)c1nccc(-c2cnn3ncccc23)n1	Tyrosine-protein kinase ABL1 (ABL1, Homo sapiens, UniProt P00519, H396P)	binding	1 µM	95%
CC(=O)Nc1c(C(C)=O)c(=O)n(C)c2nc(-c3ccc(Cl)cc3Cl)c(-c3ccc(Cl)cc3)cc12	ABL1 F317L phosphorylated	cell-free assay, competition with immobilised ligand	1 µM	100%
CN(c1nccc(-c2cnn3ncccc23)n1)C1CC1	Tyrosine-protein kinase ABL1, non-phosphorylated (ABL1, Homo sapiens, UniProt P00519)	binding	1 µM	100%
O=C(Nc1c[nH]nc1C(=O)NC1CCNCC1)c1cc(F)cc(F)c1	ABL1 Q252H non-phosphorylated	binding, competition with immobilised ligand	1 µM	100%
